Reference: ChEMBL document CHEMBL1123311, “Synthesis and antitumor and antiviral properties of 5-halo- and 5-(trifluoromethyl)-2'-deoxyuridine 3',5'-cyclic monophosphates and neutral triesters” (1986)
In brackets after ≈: the same amount, converted by molar mass.

tested on: Human alphaherpesvirus 2; assay: Evaluation of antiviral activity against Herpes simplex virus type 2 (HSV-2) strain 196.; assay type: functional; conditions: not given
Procedure, shortened: (§1)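 Virus-induced cytopathogenicity scored in primary rabbit kidney cell cultures. Value is the minimum concentration reducing cytopathogenicity by 50%. Cytotoxicity on uninfected cells was read as the minimal concentration causing a microscopically detectable change in normal cell morphology, tested up to 400 μg/mL.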

Row | Compound | MIC50 [mg/L]
1 | O=c1[nH]c(=O)n([C@H]2C[C@H](O)[C@@H](CO)O2)cc1/C=C/Br [BRIVUDINE] | 70 (≈ 210 µM)
2 | O=c1[nH]c(=O)n([C@H]2C[C@H](O)[C@@H](COP(=O)(O)O)O2)cc1/C=C/Br | > 400
3 | COP1(=O)OC[C@H]2O[C@@H](n3cc(Br)c(=O)[nH]c3=O)C[C@@H]2O1 (some centres undefined) | > 200
4 | N.O=c1[nH]c(=O)n([C@H]2C[C@@H]3O[PH](O)(O)OC[C@H]3O2)cc1F | ≥ 400
5 | N.O=c1[nH]c(=O)n([C@H]2C[C@@H]3O[PH](O)(O)OC[C@H]3O2)cc1Cl | 150

tested on: Human alphaherpesvirus 2; assay: Evaluation of antiviral activity against Herpes simplex virus type 2 (HSV-2) strain G; assay type: functional; conditions: not given; procedure, shortened: as §1

Row | Compound | MIC50 [mg/L]
6 | O=c1[nH]c(=O)n([C@H]2C[C@H](O)[C@@H](CO)O2)cc1/C=C/Br [BRIVUDINE] | 4 (≈ 12 µM)
7 | O=c1[nH]c(=O)n([C@H]2C[C@H](O)[C@@H](COP(=O)(O)O)O2)cc1/C=C/Br | 20 (≈ 48.4 µM)
8 | COP1(=O)OC[C@H]2O[C@@H](n3cc(Br)c(=O)[nH]c3=O)C[C@@H]2O1 (some centres undefined) | > 200
9 | N.O=c1[nH]c(=O)n([C@H]2C[C@@H]3O[PH](O)(O)OC[C@H]3O2)cc1F | ≥ 300
10 | N.O=c1[nH]c(=O)n([C@H]2C[C@@H]3O[PH](O)(O)OC[C@H]3O2)cc1Cl | 40

tested on: Human alphaherpesvirus 2; assay: Evaluation of antiviral activity against Herpes simplex virus type 2 (HSV-2) strain Lyons; assay type: functional; conditions: not given; procedure, shortened: as §1

Row | Compound | MIC50 [mg/L]
11 | O=c1[nH]c(=O)n([C@H]2C[C@H](O)[C@@H](CO)O2)cc1/C=C/Br [BRIVUDINE] | 7 (≈ 21 µM)
12 | O=c1[nH]c(=O)n([C@H]2C[C@H](O)[C@@H](COP(=O)(O)O)O2)cc1/C=C/Br | 100 (≈ 242 µM)
13 | COP1(=O)OC[C@H]2O[C@@H](n3cc(Br)c(=O)[nH]c3=O)C[C@@H]2O1 (some centres undefined) | 70 (≈ 183 µM)
14 | N.O=c1[nH]c(=O)n([C@H]2C[C@@H]3O[PH](O)(O)OC[C@H]3O2)cc1F | ≥ 200
15 | N.O=c1[nH]c(=O)n([C@H]2C[C@@H]3O[PH](O)(O)OC[C@H]3O2)cc1Cl | 20

tested on: Human alphaherpesvirus 1; assay: Evaluation of antiviral activity against Herpes simplex virus type 1 (HSV-1) strain F; assay type: functional; conditions: not given; procedure, shortened: as §1

Row | Compound | MIC50 [mg/L]
16 | O=c1[nH]c(=O)n([C@H]2C[C@H](O)[C@@H](CO)O2)cc1/C=C/Br [BRIVUDINE] | 0.02 (≈ 0.06 µM)
17 | O=c1[nH]c(=O)n([C@H]2C[C@H](O)[C@@H](COP(=O)(O)O)O2)cc1/C=C/Br | 0.02 (≈ 0.0484 µM)
18 | COP1(=O)OC[C@H]2O[C@@H](n3cc(Br)c(=O)[nH]c3=O)C[C@@H]2O1 (some centres undefined) | > 200
19 | N.O=c1[nH]c(=O)n([C@H]2C[C@@H]3O[PH](O)(O)OC[C@H]3O2)cc1F | > 400
20 | N.O=c1[nH]c(=O)n([C@H]2C[C@@H]3O[PH](O)(O)OC[C@H]3O2)cc1Cl | 100

tested on: Human alphaherpesvirus 1; assay: Evaluation of antiviral activity against Herpes simplex virus type 1 (HSV-1) strain McIntyre; assay type: functional; conditions: not given; procedure, shortened: as §1

Row | Compound | MIC50 [mg/L]
21 | O=c1[nH]c(=O)n([C@H]2C[C@H](O)[C@@H](CO)O2)cc1/C=C/Br [BRIVUDINE] | 0.07 (≈ 0.21 µM)
22 | O=c1[nH]c(=O)n([C@H]2C[C@H](O)[C@@H](COP(=O)(O)O)O2)cc1/C=C/Br | 0.02 (≈ 0.0484 µM)
23 | COP1(=O)OC[C@H]2O[C@@H](n3cc(Br)c(=O)[nH]c3=O)C[C@@H]2O1 (some centres undefined) | > 200
24 | N.O=c1[nH]c(=O)n([C@H]2C[C@@H]3O[PH](O)(O)OC[C@H]3O2)cc1F | > 400
25 | N.O=c1[nH]c(=O)n([C@H]2C[C@@H]3O[PH](O)(O)OC[C@H]3O2)cc1Cl | 100

tested on: L1210; assay: Evaluation of antitumor activity against mutant murine leukemia L1210 cells; assay type: functional; conditions: Mus musculus, read-out: ID50 (the source's name)
Procedure, shortened: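 Proliferation of mutant murine leukemia L1210/BdUrd cells, selected from parental L1210/0 for growth in 260 μg/mL 5-bromo-2'-deoxyuridine. Value is the dose inhibiting proliferation by 50%.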

Row | Compound | IC50 [mg/L]
26 | COP1(=O)OC[C@H]2O[C@@H](n3cc(Br)c(=O)[nH]c3=O)C[C@@H]2O1 (some centres undefined) | > 100
27 | N.O=c1[nH]c(=O)n([C@H]2C[C@@H]3O[PH](O)(O)OC[C@H]3O2)cc1F | 7.4
28 | N.O=c1[nH]c(=O)n([C@H]2C[C@@H]3O[PH](O)(O)OC[C@H]3O2)cc1Cl | > 1000

tested on: L1210; assay: Evaluation of cytostatic activity by using antitumor assays against murine leukemia L1210 cells; assay type: functional; conditions: Mus musculus, read-out: ID50 (the source's name)

Row | Compound | IC50 [mg/L]
29 | COP1(=O)OC[C@H]2O[C@@H](n3cc(Br)c(=O)[nH]c3=O)C[C@@H]2O1 (some centres undefined) | > 100
30 | N.O=c1[nH]c(=O)n([C@H]2C[C@@H]3O[PH](O)(O)OC[C@H]3O2)cc1F | 0.06
31 | N.O=c1[nH]c(=O)n([C@H]2C[C@@H]3O[PH](O)(O)OC[C@H]3O2)cc1Cl | 337

molecular target: Thymidylate synthase (Mus musculus) (UniProt P07607); assay: Compound was evaluated for the inhibition of L1210 thymidylate synthetase (L1210 dTMP); conditions: not given
Procedure, shortened: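 Enzyme source was a partially purified extract of murine leukemia L1210 cells. The dTMP synthetase assay followed an earlier published method, and no reaction conditions are given here.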

Sequence of Thymidylate synthase (Mus musculus) (P07607 whole entry, looked up): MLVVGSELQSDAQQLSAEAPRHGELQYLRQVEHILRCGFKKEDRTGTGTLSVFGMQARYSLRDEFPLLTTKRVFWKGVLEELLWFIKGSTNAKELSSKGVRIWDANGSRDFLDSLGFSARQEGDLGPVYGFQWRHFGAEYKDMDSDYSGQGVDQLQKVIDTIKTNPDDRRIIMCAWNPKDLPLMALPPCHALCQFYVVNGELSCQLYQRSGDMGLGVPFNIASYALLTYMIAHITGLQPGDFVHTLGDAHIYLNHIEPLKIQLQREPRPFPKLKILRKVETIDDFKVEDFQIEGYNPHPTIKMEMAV

Row | Compound | Ki/Km
32 | N.O=c1[nH]c(=O)n([C@H]2C[C@@H]3O[PH](O)(O)OC[C@H]3O2)cc1F | 38
33 | N.O=c1[nH]c(=O)n([C@H]2C[C@@H]3O[PH](O)(O)OC[C@H]3O2)cc1Cl | > 356

tested on: Vesicular stomatitis virus; assay: Evaluation of antiviral activity against Vesicular stomatitis virus.; assay type: functional; conditions: not given; procedure, shortened: as §1

Row | Compound | MIC50 [mg/L]
34 | O=c1[nH]c(=O)n([C@H]2C[C@H](O)[C@@H](CO)O2)cc1/C=C/Br [BRIVUDINE] | > 400
35 | O=c1[nH]c(=O)n([C@H]2C[C@H](O)[C@@H](COP(=O)(O)O)O2)cc1/C=C/Br | > 400
36 | COP1(=O)OC[C@H]2O[C@@H](n3cc(Br)c(=O)[nH]c3=O)C[C@@H]2O1 (some centres undefined) | > 200
37 | N.O=c1[nH]c(=O)n([C@H]2C[C@@H]3O[PH](O)(O)OC[C@H]3O2)cc1F | > 400

tested on: Vesicular stomatitis virus; assay: Compound was evaluated for the antiviral activity against Vesicular stomatitis virus.; assay type: functional; conditions: not given; procedure, shortened: as §1

Row | Compound | MIC50 [mg/L]
38 | N.O=c1[nH]c(=O)n([C@H]2C[C@@H]3O[PH](O)(O)OC[C@H]3O2)cc1Cl | > 400

tested on: Vaccinia virus; assay: Evaluation of antiviral activity against Vaccinia virus; assay type: functional; conditions: Orthopoxvirus vaccinia; procedure, shortened: as §1

Row | Compound | MIC50 [mg/L]
39 | O=c1[nH]c(=O)n([C@H]2C[C@H](O)[C@@H](CO)O2)cc1/C=C/Br [BRIVUDINE] | 4 (≈ 12 µM)
40 | O=c1[nH]c(=O)n([C@H]2C[C@H](O)[C@@H](COP(=O)(O)O)O2)cc1/C=C/Br | 7 (≈ 16.9 µM)
41 | COP1(=O)OC[C@H]2O[C@@H](n3cc(Br)c(=O)[nH]c3=O)C[C@@H]2O1 (some centres undefined) | 10 (≈ 26.1 µM)
42 | N.O=c1[nH]c(=O)n([C@H]2C[C@@H]3O[PH](O)(O)OC[C@H]3O2)cc1F | 1.5
43 | N.O=c1[nH]c(=O)n([C@H]2C[C@@H]3O[PH](O)(O)OC[C@H]3O2)cc1Cl | 2

tested on: Raji; assay: Evaluation of antitumor activity against thymidine kinase deficient Raji cell line; assay type: functional; conditions: Homo sapiens, read-out: ID50 (the source's name)

Row | Compound | IC50 [mg/L]
44 | COP1(=O)OC[C@H]2O[C@@H](n3cc(Br)c(=O)[nH]c3=O)C[C@@H]2O1 (some centres undefined) | > 100
45 | N.O=c1[nH]c(=O)n([C@H]2C[C@@H]3O[PH](O)(O)OC[C@H]3O2)cc1F | 19
46 | N.O=c1[nH]c(=O)n([C@H]2C[C@@H]3O[PH](O)(O)OC[C@H]3O2)cc1Cl | > 1000

organism: Homo sapiens; assay: Evaluation for antitumor activity against human lymphoblast Raji cells; assay type: functional; conditions: Homo sapiens, Raji; read-out: ID50 (the source's name)

Row | Compound | IC50 [mg/L]
47 | COP1(=O)OC[C@H]2O[C@@H](n3cc(Br)c(=O)[nH]c3=O)C[C@@H]2O1 (some centres undefined) | > 100
48 | N.O=c1[nH]c(=O)n([C@H]2C[C@@H]3O[PH](O)(O)OC[C@H]3O2)cc1F | 0.164
49 | N.O=c1[nH]c(=O)n([C@H]2C[C@@H]3O[PH](O)(O)OC[C@H]3O2)cc1Cl | 337

tested on: Human alphaherpesvirus 1; assay: Evaluation of antiviral activity against Herpes simplex virus type 1 (HSV-1) strain KOS.; assay type: functional; conditions: not given; procedure, shortened: as §1

Row | Compound | MIC50 [mg/L]
50 | O=c1[nH]c(=O)n([C@H]2C[C@H](O)[C@@H](CO)O2)cc1/C=C/Br [BRIVUDINE] | 0.02 (≈ 0.06 µM)
51 | O=c1[nH]c(=O)n([C@H]2C[C@H](O)[C@@H](COP(=O)(O)O)O2)cc1/C=C/Br | 0.02 (≈ 0.0484 µM)
52 | COP1(=O)OC[C@H]2O[C@@H](n3cc(Br)c(=O)[nH]c3=O)C[C@@H]2O1 (some centres undefined) | > 200
53 | N.O=c1[nH]c(=O)n([C@H]2C[C@@H]3O[PH](O)(O)OC[C@H]3O2)cc1F | > 400
54 | N.O=c1[nH]c(=O)n([C@H]2C[C@@H]3O[PH](O)(O)OC[C@H]3O2)cc1Cl | 20
